In ChEMBL document CHEMBL3734701, “Synthesis and antibacterial activity of 4″-O-(trans-β-arylacrylamido)carbamoyl azithromycin analogs” (2015):
Values after ≈ are worked out from the molar mass of the structure shown.

How the values were obtained:
Assay type in all cases: functional
Staphylococcus aureus [1] = assay: Antibacterial activity against methicillin-susceptible Staphylococcus aureus ATCC 29213 by broth microdilution method
Method in brief: (§1)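 MICs measured in vitro by broth microdilution following NCCL recommendations, against a Gram-positive panel of sensitive and resistant strains. Azithromycin and clarithromycin were tested alongside as references.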

Streptococcus pyogenes [2] = assay: Antibacterial activity against clinically isolated erythromycin-susceptible Streptococcus pyogenes S2 by broth microdilution method
Method in brief: (§2)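 Broth microdilution MIC following the NCCL-recommended method. Panel of sensitive and resistant Gram-positive strains: S. pyogenes S2 (erythromycin-susceptible clinical isolate), S. aureus ATCC25923 and S. pneumoniae ATCC49619 (erythromycin-susceptible). Azithromycin and clarithromycin were run alongside as references.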

Streptococcus pneumoniae [3] = assay: Antibacterial activity against erythromycin-resistant Streptococcus pneumoniae A22072 expressing mefA gene by broth microdilution method; method in brief: as §1
Staphylococcus aureus [4] = assay: Antibacterial activity against clinically isolated penicillin-resistant Staphylococcus aureus by broth microdilution method
Method in brief: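 Clinical penicillin-resistant S. aureus isolate, not further characterized, tested in a Gram-positive panel. MIC was measured by broth microdilution following NCCL recommendations, with azithromycin and clarithromycin as references.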

Streptococcus pneumoniae [5] = assay: Antibacterial activity against erythromycin-resistant Streptococcus pneumoniae B1 expressing ermB gene by broth microdilution method; method in brief: as §1
Streptococcus pneumoniae [6] = assay: Antibacterial activity against erythromycin-susceptible Streptococcus pneumoniae ATCC 49619 by broth microdilution method; method in brief: as §2
Streptococcus pneumoniae [7] = assay: Antibacterial activity against erythromycin-resistant Streptococcus pneumoniae AB11 expressing ermB and mefA genes by broth microdilution method; method in brief: as §1
Streptococcus pyogenes [8] = assay: Antibacterial activity against clinically isolated erythromycin-resistant Streptococcus pyogenes R2 by broth microdilution method; method in brief: as §1
Staphylococcus aureus [9] = assay: Antibacterial activity against erythromycin-susceptible Staphylococcus aureus ATCC 25923 by broth microdilution method; method in brief: as §2

Structure (SMILES)	MIC (Staphylococcus aureus [1]) [µg/mL]	MIC (Streptococcus pyogenes [2]) [µg/mL]	MIC (Streptococcus pneumoniae [3]) [µg/mL]	MIC (Staphylococcus aureus [4]) [µg/mL]	MIC (Streptococcus pneumoniae [5]) [µg/mL]	MIC (Streptococcus pneumoniae [6]) [µg/mL]	MIC (Streptococcus pneumoniae [7]) [µg/mL]	MIC (Streptococcus pyogenes [8]) [µg/mL]	MIC (Staphylococcus aureus [9]) [µg/mL]
CC[C@@H]1OC(=O)[C@H](C)[C@@H](O[C@H]2C[C@@](C)(OC)[C@@H](OC(=O)NNC(=O)/C=C/c3cc(OC)c(OC)c(OC)c3)[C@H](C)O2)[C@@H](C)[C@@H](O[C@@H]2O[C@H](C)C[C@H](N(C)C)[C@H]2O)[C@](C)(O)C[C@@H](C)CN(C)[C@H](C)[C@@H](OC(=O)NCc2ccccc2)[C@]1(C)O	4 (≈ 3.45 µM)	1 (≈ 0.862 µM)	2 (≈ 1.72 µM)	4 (≈ 3.45 µM)	32 (≈ 27.6 µM)	0.5 (≈ 0.431 µM)	16 (≈ 13.8 µM)	64 (≈ 55.2 µM)	1 (≈ 0.862 µM)
CC[C@@H]1OC(=O)[C@H](C)[C@@H](O[C@H]2C[C@@](C)(OC)[C@@H](OC(=O)NNC(=O)/C=C/c3ccccc3OC)[C@H](C)O2)[C@@H](C)[C@@H](O[C@@H]2O[C@H](C)C[C@H](N(C)C)[C@H]2O)[C@](C)(O)C[C@@H](C)CN(C)[C@H](C)[C@@H](OC(=O)NCc2ccc(OC)cc2)[C@]1(C)O	4 (≈ 3.54 µM)	0.25 (≈ 0.221 µM)	0.25 (≈ 0.221 µM)	4 (≈ 3.54 µM)	4 (≈ 3.54 µM)	0.25 (≈ 0.221 µM)	8 (≈ 7.08 µM)	64 (≈ 56.6 µM)	1 (≈ 0.885 µM)
CC[C@H]1OC(=O)[C@@H](C)[C@H](O[C@@H]2C[C@](C)(OC)[C@H](OC(=O)NNC(=O)/C=C/c3ccc([N+](=O)[O-])cc3)[C@@H](C)O2)[C@H](C)[C@H](O[C@H]2O[C@@H](C)C[C@@H](N(C)C)[C@@H]2O)[C@@](C)(O)C[C@H](C)CN(C)[C@@H](C)[C@H](OC(=O)NCc2ccc(OC)cc2)[C@@]1(C)O	8 (≈ 6.98 µM)	0.25 (≈ 0.218 µM)	0.5 (≈ 0.437 µM)	8 (≈ 6.98 µM)	2 (≈ 1.75 µM)	1 (≈ 0.873 µM)	8 (≈ 6.98 µM)	32 (≈ 27.9 µM)	4 (≈ 3.49 µM)
CC[C@@H]1OC(=O)[C@H](C)[C@@H](O[C@@H]2C[C@](C)(OC)[C@H](O)[C@@H](C)O2)[C@@H](C)[C@@H](O[C@@H]2O[C@H](C)C[C@H](N(C)C)[C@H]2O)[C@](C)(O)C[C@@H](C)CN(C)[C@H](C)[C@@H](O)[C@]1(C)O	1 (≈ 1.34 µM)	0.25 (≈ 0.334 µM)	4 (≈ 5.34 µM)	0.12 (≈ 0.16 µM)	> 128	0.03 (≈ 0.0401 µM)	256 (≈ 342 µM)	≥ 128	0.25 (≈ 0.334 µM)
CC[C@H]1OC(=O)[C@@H](C)[C@H](O[C@@H]2C[C@](C)(OC)[C@H](OC(=O)NNC(=O)/C=C/c3ccc(Br)cc3)[C@@H](C)O2)[C@H](C)[C@H](O[C@H]2O[C@@H](C)C[C@@H](N(C)C)[C@@H]2O)[C@@](C)(O)C[C@H](C)CN(C)[C@@H](C)[C@H](OC(=O)NCc2ccccc2)[C@@]1(C)O	2 (≈ 1.74 µM)	0.25 (≈ 0.218 µM)	0.12 (≈ 0.104 µM)	2 (≈ 1.74 µM)	1 (≈ 0.87 µM)	0.25 (≈ 0.218 µM)	1 (≈ 0.87 µM)	16 (≈ 13.9 µM)	0.5 (≈ 0.435 µM)
CC[C@@H]1OC(=O)[C@H](C)[C@@H](O[C@H]2C[C@@](C)(OC)[C@@H](OC(=O)NNC(=O)/C=C/c3cccs3)[C@H](C)O2)[C@@H](C)[C@@H](O[C@@H]2O[C@H](C)C[C@H](N(C)C)[C@H]2O)[C@](C)(O)C[C@@H](C)CN(C)[C@H](C)[C@@H](OC(=O)NCc2ccccc2)[C@]1(C)O	4 (≈ 3.72 µM)	0.25 (≈ 0.232 µM)	0.06 (≈ 0.0557 µM)	2 (≈ 1.86 µM)	2 (≈ 1.86 µM)	0.5 (≈ 0.465 µM)	4 (≈ 3.72 µM)	32 (≈ 29.7 µM)	1 (≈ 0.929 µM)
